Assay outcomes: PubChem BioAssay, several laboratories
PostGolgi yeast: phenotypic screen on post-Golgi transport, primary screen | post-Golgi transport phenotypic cell assay | inhibition, % at 10 µM | 98,000 tested, 0.9% active;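 note: yeast cells grown in 1536-well plates; yeast grown about 18 h at 30C before absorbance read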
PostGolgi ctrl: growth inhibition of yeast control strain, primary screen, counter-screen for post-Golgi transport modulator project; inhibition, % at 10 µM; 98,000 tested, 5% active; efflux-deficient yeast background strain, growth absorbance A615, 16 h; AID 738, 2007
Cav32 inh: Cav3.2 calcium influx blockers – cell-based, Fluo-4 calcium fluorescence, FDSS, MLSMR library, primary screen. Voltage-dependent T-type calcium channel subunit alpha-1H (Homo sapiens), O95180. Cav3.2-expressing cells; active compounds read low. B-score at 10 µM. 100,000 tested, 4% active. AID 449739, 2010;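 active = single-dose well whose peak fluorescence ratio is a statistical outlier from its plate by either plate-standardised score or position-corrected B-score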
tolC growth inh: growth inhibitors of E. coli tolC mutant, primary screen, strain BW25113 ΔtolC::kan, 384-well. OD615. growth inhibition, % at 10 µM (by protocol). 65,000 tested, 2.2% active. AID 573, 2007;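 active = growth inhibition at or above a cutoff equal to the mean over every tested compound plus 3 SD, cut at about 60% in these data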;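 note: growth measured after 20 h incubation at 37 °C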
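Doses: one dose of 10 µM final / Material: E. coli BW25113 ΔtolC::kan, tolC deletion mutant strain / Buffer or medium: LB with kanamycin 50 µg/mL / Evaluation: percent growth inhibition / Detection: optical density read at 615 nm / Incubation: 37 °C, 20 h exposure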
E coli WT exp: growth inhibitors of wild-type E. coli, primary screen, strain BW25113, expanded library, OD600; 98,000 tested, 0.15% active; AID 710, 2007; growth inhibition, % at 100 µM; OD600 absorbance;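 active = growth inhibition above about 50% at one test dose, limit read from the data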;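 note: growth measured after 20 h incubation at 37 °C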
* hit, by the source's call. Rows were chosen to be rich in hits. Some 8.4% of all compounds tested hit in one or more screens of this group. Cut-off read from the data, not from the text of the source, unless noted: active = inhibition above about 30%; inactive = the rest.

`COc1ccc(CC(=O)Nc2ccc(-c3noc(-c4cccc(OC)c4)n3)cc2)cc1` gave PostGolgi yeast 4, PostGolgi ctrl -4, Cav32 inh -4.2*, tolC growth inh -10 and E coli WT exp -9.
For Cc1cccc(N(CC(=O)NC2CCCC2)C(=O)c2cc3cc4cccc(C)c4nc3s2)c1C the results were PostGolgi yeast -4, PostGolgi ctrl 2, Cav32 inh -3.3* and E coli WT exp -9.
For CC1(c2nnc(Cc3ccccc3)o2)CC(c2cccnc2)=NO1 (stereo not drawn) the results were Cav32 inh 0.58.
`CC(C)(C)NC(=O)COc1ccc(CNCc2cccs2)cc1` gave PostGolgi yeast 4, PostGolgi ctrl 24, Cav32 inh 0.46 and E coli WT exp 6.
`CC(=O)Nc1c(O)nc(SCC(=O)Nc2c(C)cccc2C)[nH]c1=O` gave PostGolgi yeast 2, PostGolgi ctrl 16, Cav32 inh 0.024 and E coli WT exp -6.
For CCCCSc1ncc(C(=O)OCC)c(N)n1 the results were Cav32 inh -4.6*.
`Cc1cc(N2CCC(C(=O)Nc3ccc(F)cc3)CC2)nc(-c2ccccc2)n1` gave PostGolgi yeast -4, PostGolgi ctrl 4, Cav32 inh -6.9*, tolC growth inh 89* and E coli WT exp 5.
COc1ccc(NC(=S)NC(NC(=O)c2cccc(C)c2)C(Cl)(Cl)Cl)c([N+](=O)[O-])c1 (stereo not drawn) was read as Cav32 inh -6.7*.
`Cc1cc2ccccc2c(=O)n1CC(=O)N(C)c1ccc(F)cc1` gave PostGolgi yeast 2, PostGolgi ctrl 5, Cav32 inh 1.4, tolC growth inh -7 and E coli WT exp 4.
`CN=C(Nc1cc(Cl)ccc1Cl)SC1CC(=O)N(c2ccc(C(=O)OC)cc2)C1=O` (stereo not drawn) gave PostGolgi yeast 17, PostGolgi ctrl 38*, Cav32 inh -0.21 and E coli WT exp -3.
O=C(CNC(=O)c1ccccc1)NCC1COc2ccccc2O1 (stereo not drawn) was read as PostGolgi yeast 0, PostGolgi ctrl 3, Cav32 inh 0.93 and E coli WT exp 2.
Screening CC(C)(C)c1ccccc1OCCN1CCCC1 returned PostGolgi yeast 3, PostGolgi ctrl 5, tolC growth inh -14 and E coli WT exp 6.
For O=S(=O)(NCCSc1ccccc1)c1ccc2c(c1)OCCO2 the results were PostGolgi yeast 8, PostGolgi ctrl 13, Cav32 inh -5*, tolC growth inh 24 and E coli WT exp 4.
Screening Cc1ccc(S(=O)(=O)c2c(C)nn(C(C)(C)C)c2OC(=O)c2ccco2)cc1 returned PostGolgi yeast 7, PostGolgi ctrl 16, tolC growth inh -6 and E coli WT exp 7.
O=C1c2cc(F)ccc2OC2(CCNCC2)C12CC(c1ccccc1)=NO2 (stereo not drawn) was read as Cav32 inh 0.59.
For Cc1ccc(C(=O)NCc2ccco2)cc1S(=O)(=O)N1CCCCC1 the results were PostGolgi yeast -9, PostGolgi ctrl -3, Cav32 inh 0.63, tolC growth inh 16 and E coli WT exp 0.
Screening CCCn1c(-c2ccccc2)nc2c(=O)n(C)c(=O)[nH]c21 returned PostGolgi yeast 3, PostGolgi ctrl 36*, tolC growth inh 7 and E coli WT exp -1.
`COc1ccc(/C=C2/SC(=O)N(NS(=O)(=O)c3ccccc3)C2=S)cc1OC` gave PostGolgi yeast 1, PostGolgi ctrl 19, Cav32 inh -2.4 and E coli WT exp 5.
Cc1ccc(O)c(-c2cc(C(=O)Nc3ccc(S(=O)(=O)N4CC(C)OC(C)C4)cc3)[nH]n2)c1 (stereo not drawn) was read as PostGolgi yeast -9, PostGolgi ctrl 2, Cav32 inh 0.38, tolC growth inh -36 and E coli WT exp -7.
Screening CCc1ccc2c(CN3CCN(S(=O)(=O)c4ccc5c(c4)OCCO5)CC3)cc(=O)oc2c1 returned PostGolgi yeast 5, PostGolgi ctrl 33*, Cav32 inh -1.8, tolC growth inh 12 and E coli WT exp -7.
`COc1ccc(C(=O)NC(C)(C)C)cc1S(=O)(=O)N1CCCC1` gave PostGolgi yeast 2, PostGolgi ctrl 4, Cav32 inh 1.3 and E coli WT exp 8.
